Published values pooled from the literature.
Lines come from different studies, so protocols differ.
Target: Mitogen-activated protein kinase 8 (MAPK8, Homo sapiens, UniProt P45983)

`CN(C)c1nccc(-c2cnn3ncccc23)n1` has a remaining binding of 100% (binding, competition with immobilised ligand; 1 µM).
`O=C(O)c1cc(-c2ccc(C3CCNCC3)cc2)c2ccc(-c3ccc(C(F)(F)F)cc3)cc2c1` has a remaining binding of 100% (cell-free assay, competition with immobilised ligand; 1 µM).
The remaining binding of `C[C@@H]1CN(c2ccc3ncc(-c4ccc5[nH]nc(C6CC6)c5c4)n3n2)C[C@H](C)O1` is reported as 54% (binding, competition with immobilised ligand; 0.5 µM).
`O=C(c1ccc(Nc2ncc(Cl)c(-c3cc4ccccc4s3)n2)cc1)N1CCC(N2CCCC2)CC1` gave a remaining binding of 3% (binding, competition with immobilised ligand; 1 µM).
The remaining binding of `N[C@H]1CCN(c2nccc(-c3cnn4ncccc34)n2)C1` is reported as 85% (binding, competition with immobilised ligand; 1 µM).
For `O=C(NCC1CCOCC1)c1n[nH]cc1NC(=O)c1c(F)cccc1F`, the remaining binding was 16% (binding, competition with immobilised ligand; 1 µM).
For `CN(c1nccc(-c2cnn3ncccc23)n1)C1CC1`, the remaining binding was 100% (binding; 1 µM).
The remaining binding of `CCC(=O)N[C@@H]1CC[C@H](C(=O)N(C)c2ccc(-c3nc4ccccc4o3)cc2)C1` is reported as 53% (cell-free assay, competition with immobilised ligand; 1 µM).
The remaining binding of `O=C(c1ccc(Nc2nccc(-c3cc4ccccc4s3)n2)cc1)N1CCC(N2CCCC2)CC1` is reported as 2.4% (binding, competition with immobilised ligand; 1 µM).
`CNC(=O)[C@@H]1CC[C@@H](n2c(-c3ccc4cnccc4c3)nc3ccc(C(=O)NCc4cccc(C(N)=O)c4)cc32)C1` gave a remaining binding of 82% (binding, competition with immobilised ligand; 1 µM).
With `C[C@H](c1ccc(F)cc1)N(Cc1cccc(C(=O)O)c1)C(=O)c1cnc2ccccc2c1` the remaining binding was 100% (cell-free assay, competition with immobilised ligand; 1 µM).
`c1cnn2ncc(-c3ccnc(N4CCC45COC5)n3)c2c1` gave a remaining binding of 26% (binding, competition with immobilised ligand; 1 µM).
With `Cc1c[nH]c2nccc(Oc3c(F)cc(Nc4cc(Cl)nc(N)n4)cc3F)c12` the remaining binding was 80% (cell-free assay, competition with immobilised ligand; 0.1 µM).
For `Cc1cnc(Nc2ccc(C(=O)N3CCC(N4CCCC4)CC3)cc2)nc1-c1cc2ccccc2s1`, the remaining binding was 4.5% (binding, competition with immobilised ligand; 1 µM).
`Cn1nc(C(=O)NCc2ccc(C(=O)O)cc2)cc1-c1ccc2[nH]ccc2c1` gave a remaining binding of 88% (cell-free assay, competition with immobilised ligand; 0.1 µM).
The remaining binding of `COc1cnc(Nc2cccc(S(N)(=O)=O)c2)nc1N1CCN(c2ccccc2)CC1` is reported as 87% (binding, competition with immobilised ligand; 1 µM).
For `F[C@@H]1CCN(c2nccc(-c3cnn4ncccc34)n2)C1`, the remaining binding was 89% (binding; 1 µM).
`O=c1nc(-c2ccccn2)sc2ccccc12` gave a remaining binding of 100% (binding, competition with immobilised ligand; 1 µM).
The remaining binding of `CCN1CCN(Cc2ccc(C(=O)Nc3ccc(C)c(Oc4ccc5c(c4)CC(=O)N5)c3)cc2C(F)(F)F)CC1` is reported as 82% (binding, competition with immobilised ligand; 1 µM).
`CN(CCCC(F)(F)F)c1nccc(-c2cnn3ncccc23)n1` gave a remaining binding of 100% (binding, competition with immobilised ligand; 1 µM).
`C[C@H](c1ccnc(Nc2nc3ccc(-c4cc(N(C)C)ncn4)cc3[nH]2)c1)N1CCN(C(=O)CC(F)(F)F)CC1` gave a remaining binding of 98% (cell-free assay, competition with immobilised ligand; 0.1 µM).
The remaining binding of `C[C@H]1CCN(c2nccc(-c3cnn4ncccc34)n2)C1` is reported as 34% (binding, competition with immobilised ligand; 1 µM).
`CC(C)(C)c1ccc(-c2nc(CBr)nn2-c2cccc(O)c2)cc1` has a remaining binding of 73% (cell-free assay, competition with immobilised ligand; 10 µM).
With `N#Cc1ccccc1CSc1nnc2c(n1)[nH]c1ccccc12` the remaining binding was 96% (binding, competition with immobilised ligand; 10 µM).
